Experimental findings from ChEMBL document CHEMBL2010753, “Free radical scavenging and antiproliferative properties of Biginelli adducts” (2012) are described below.

Values after ≈ are worked out from the molar mass of the structure shown. Active and inactive are the calls of the source. The calls are words filed in the database; no cut-off is given here.

Assay type in all cases: functional
One experiment deals with HT-29. The experiment in a line: Growth inhibition of human HT-29 cells after 48 hrs by sulforhodamine B assay. Particulars: HT-29, 48 h.
The next experiment deals with 786-0. Put plainly: Growth inhibition of human 786-0 cells after 48 hrs by sulforhodamine B assay. Particulars: 786-0, 48 h. For orientation: Sulforhodamine B stains cellular protein and so reports cell mass.
The nature of experiment [1]: Antioxidant activity assessed as scavenging of DPPH at 160 uM after 30 mins by spectrophotometry.
The next experiment has as its system NCI-H460. The experiment in a line: Growth inhibition of human NCI-H460 cells after 48 hrs by sulforhodamine B assay. Particulars: NCI-H460, 48 h.
The next experiment relates to PC-3. The experiment in a line: Growth inhibition of human PC3 cells after 48 hrs by sulforhodamine B assay. Particulars: PC-3, 48 h.
The subject of the next experiment is U-251. Put plainly: Growth inhibition of human U251 cells after 48 hrs by sulforhodamine B assay. Particulars: U-251, 48 h.
Another experiment deals with OVCAR-3. The experiment in a line: Growth inhibition of human OVCAR3 cells after 48 hrs by sulforhodamine B assay. As to conditions: OVCAR-3, 48 h.
A short description of experiment [2]: Growth inhibition of human NCI-ADR-RES cells after 48 hrs by sulforhodamine B assay.
Experiment [3] in a line: Antioxidant activity assessed as concentration required for 50% DPPH scavenging activity after 30 mins by spectrophotometry. (Loss of DPPH colour is used to gauge radical scavenging.)
A short description of experiment [4]: Antioxidant activity assessed as concentration required for 50% DPPH scavenging activity after 30 mins by spectrophotometry relative to monastrol.
Experiment [5] is described as follows: Antioxidant activity assessed as scavenging of DPPH at 29.7 uM up to 10 mins by spectrophotometry. In outline: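 Kinetic run: reaction medium with 10 nmol DPPH radicals in ethanol and compound at the stated concentration, DPPH scavenging followed over time up to 10 min. Three independent experiments, each in triplicate.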

Usually GI50 stands for the concentration that inhibits growth by half. Read a low GI50 as greater sensitivity of the cells. Turning to `CCOC(=O)C1=C(C)NC(=S)NC1c1ccc2c(c1)OCO2` (stereo not given), the concentration for 50% growth inhibition (GI50) with HT-29 came out at 31.4 µg/mL (≈ 98 µM); with 786-0, 27 µg/mL (≈ 84.3 µM); in the experiment with NCI-H460, 27 µg/mL (≈ 84.3 µM); with PC-3, 13.4 µg/mL (≈ 41.8 µM); in the experiment with U-251, 25.9 µg/mL (≈ 80.8 µM); in the experiment with OVCAR-3, 55.3 µg/mL (≈ 173 µM). Besides, it took 57.1 µg/mL (≈ 178 µM) to inhibit growth in [2] by half (GI50). For the same molecule, the result in experiment [1] was inactive.

Consider `CCOC(=O)C1=C(C)NC(=S)NC1c1ccccc1` (stereo not given), for which the GI50 with HT-29 amounted to 29.8 µg/mL (≈ 108 µM); with 786-0, 27.7 µg/mL (≈ 100 µM); with NCI-H460, 28 µg/mL (≈ 101 µM); with PC-3 it was 42.2 µg/mL (≈ 153 µM); with U-251, 26.6 µg/mL (≈ 96.3 µM); in the experiment with OVCAR-3, 27.7 µg/mL (≈ 100 µM). Moreover, it took 27.4 µg/mL (≈ 99.1 µM) to inhibit growth in [2] by half (GI50). In addition, the result in experiment [1] was inactive.

For `CCOC(=O)C1=C(C)NC(=S)NC1c1ccc(SC)cc1` (stereo not given), the GI50 in the experiment with HT-29 was 17.2 µg/mL (≈ 53.3 µM); with 786-0, 5.3 µg/mL (≈ 16.4 µM); in the experiment with NCI-H460 it was 21.6 µg/mL (≈ 67 µM); with PC-3, 23.6 µg/mL (≈ 73.2 µM); in the experiment with U-251 it was 6 µg/mL (≈ 18.6 µM); in the experiment on OVCAR-3 it was 8.5 µg/mL (≈ 26.4 µM). In [2], this molecule showed a GI50 of 35.7 µg/mL (≈ 111 µM). Also, the result in [1] was inactive.

`CCOC(=O)C1=C(C)NC(=S)NC1c1ccc(O)cc1` (stereo not given): the GI50 in the experiment with HT-29 was over 250 µg/mL; in the experiment with 786-0, 27.5 µg/mL (≈ 94.1 µM); in the experiment on NCI-H460, over 250 µg/mL; in the experiment with PC-3 it was 47.6 µg/mL (≈ 163 µM); in the experiment on U-251 it was 77.2 µg/mL (≈ 264 µM); in the experiment on OVCAR-3, 37.7 µg/mL (≈ 129 µM). In addition, the concentration for 50% growth inhibition (GI50) in experiment [2] amounted to 83.6 µg/mL (≈ 286 µM). Also, the result in experiment [1] was inactive.

Take `CCOC(=O)C1=C(C)NC(=S)NC1c1cccc(OC)c1` (stereo not given): the GI50 with HT-29 came to 28.3 µg/mL (≈ 92.4 µM); in the experiment on 786-0, 24.9 µg/mL (≈ 81.3 µM); in the experiment on NCI-H460 it was 29.2 µg/mL (≈ 95.3 µM); with PC-3, 10.2 µg/mL (≈ 33.3 µM); in the experiment on U-251 it was 28.1 µg/mL (≈ 91.7 µM); in the experiment with OVCAR-3, 1.3 µg/mL (≈ 4.24 µM). The molecule further returned a GI50 in experiment [2] of 25.6 µg/mL (≈ 83.6 µM). The outcome in [1] was inactive.

Consider `CCOC(=O)C1=C(C)NC(=O)NC1c1ccc(O)cc1` (stereo not given), for which the GI50 in the experiment on HT-29 was found to be 28.7 µg/mL (≈ 104 µM); in the experiment on 786-0 it was 25.8 µg/mL (≈ 93.4 µM); with NCI-H460, 40.6 µg/mL (≈ 147 µM); with PC-3 it was 136 µg/mL (≈ 492 µM); in the experiment on U-251, 4.2 µg/mL (≈ 15.2 µM); in the experiment with OVCAR-3, 27.3 µg/mL (≈ 98.8 µM). The molecule also registered a GI50 in [2] of 3.2 µg/mL (≈ 11.6 µM). Further, in [1], the outcome was inactive.

Consider `CCOC(=O)C1=C(C)NC(=O)NC1C1CCCCC1` (stereo not given), for which the GI50 in the experiment on HT-29 was over 250 µg/mL; in the experiment on 786-0 it was over 250 µg/mL; in the experiment with NCI-H460, over 250 µg/mL; with PC-3, over 250 µg/mL; in the experiment on U-251, 142 µg/mL (≈ 533 µM); in the experiment on OVCAR-3 it was over 250 µg/mL. Further, the GI50 in [2] is over 250 µg/mL. The outcome in experiment [1] was inactive.

Usually IC50 stands for the concentration needed to halve the response being measured. On to `CCOC(=O)C1=C(C)NC(=S)NC1c1ccc(O)c(OC)c1` (stereo not given), for which the GI50 is 34.9 µg/mL (≈ 108 µM) in the experiment with HT-29; 30 µg/mL (≈ 93.1 µM) in the experiment with 786-0; 180 µg/mL (≈ 560 µM) in the experiment with NCI-H460; 72.6 µg/mL (≈ 225 µM) in the experiment with PC-3; 88.3 µg/mL (≈ 274 µM) in the experiment with U-251; 11 µg/mL (≈ 34.1 µM) in the experiment on OVCAR-3. In [2], this molecule returned a GI50 of 59.7 µg/mL (≈ 185 µM). The Activity in experiment [1] was 65%. Moreover, in [3], the 50% inhibitory concentration (IC50) came to 104 µM.

Regarding `CCOC(=O)C1=C(C)NC(=S)NC1c1ccc(OC)cc1` (stereo not given), the GI50 with HT-29 is 30.6 µg/mL (≈ 99.9 µM); with 786-0, 25.9 µg/mL (≈ 84.5 µM); in the experiment on NCI-H460, 31.4 µg/mL (≈ 102 µM); with PC-3, 5.5 µg/mL (≈ 18 µM); with U-251 it was 29 µg/mL (≈ 94.7 µM); in the experiment on OVCAR-3 it was 0.99 µg/mL (≈ 3.23 µM). In addition, the GI50 in experiment [2] was found to be 3.2 µg/mL (≈ 10.4 µM). Besides, the outcome in [1] was inactive.

In the case of `CCOC(=O)C1=C(C)NC(=S)N[C@H]1c1cccc(O)c1` [S-MENASTROL], the concentration for 50% growth inhibition (GI50) was found to be 29.6 µg/mL (≈ 101 µM) in the experiment with HT-29; 4 µg/mL (≈ 13.7 µM) in the experiment with 786-0; 10.6 µg/mL (≈ 36.3 µM) in the experiment on NCI-H460; 5.6 µg/mL (≈ 19.2 µM) in the experiment on PC-3; 24 µg/mL (≈ 82.1 µM) in the experiment on U-251; 14.4 µg/mL (≈ 49.3 µM) in the experiment on OVCAR-3. For the same molecule, in [2], it took 22.2 µg/mL (≈ 75.9 µM) to inhibit growth by half (GI50). For the same molecule, the result in experiment [1] was inactive.

In the case of `CCOC(=O)C1=C(C)NC(=O)NC1c1ccccc1` (stereo not given), the GI50 in the experiment with HT-29 was over 250 µg/mL; in the experiment on 786-0, over 250 µg/mL; in the experiment with NCI-H460, 28.9 µg/mL (≈ 111 µM); with PC-3 it was over 250 µg/mL; in the experiment with U-251, over 250 µg/mL; in the experiment on OVCAR-3 it was over 250 µg/mL. In addition, the GI50 in experiment [2] was over 250 µg/mL. The outcome in experiment [1] was inactive.

Consider `CCOC(=O)C1=C(C)NC(=S)NC1c1ccc(O)c(O)c1` (stereo not given), for which the GI50 in the experiment on HT-29 is 22.7 µg/mL (≈ 73.6 µM); in the experiment with 786-0 it was 28.3 µg/mL (≈ 91.8 µM); in the experiment with NCI-H460, 31.7 µg/mL (≈ 103 µM); in the experiment with PC-3, 25 µg/mL (≈ 81.1 µM); in the experiment with U-251 it was 26.5 µg/mL (≈ 85.9 µM); with OVCAR-3 it was 25 µg/mL (≈ 81.1 µM). Moreover, the GI50 in [2] is 24.3 µg/mL (≈ 78.8 µM). In addition, in experiment [1], the result was Active. Further, the fold change (FC) in experiment [4] came out at 37. In addition, in [5], the Activity was 413 pmol. Besides, the IC50 in experiment [3] amounted to 29.7 µM.
